ChEMBL document CHEMBL1129542, “trans-2-Aryl-N,N-dipropylcyclopropylamines: synthesis and interactions with 5-HT(1A) receptors” (J Med Chem, 1996)

Assays:
[1] = biological target: T1, 5-hydroxytryptamine receptor 1A (Rattus norvegicus, UniProt P19327); test: In vitro binding affinity of compound towards 5-hydroxytryptamine 1A receptor was determined using [3H]8-OH-DPAT as radioligand; range=16-20
T1 sequence (P19327 whole entry): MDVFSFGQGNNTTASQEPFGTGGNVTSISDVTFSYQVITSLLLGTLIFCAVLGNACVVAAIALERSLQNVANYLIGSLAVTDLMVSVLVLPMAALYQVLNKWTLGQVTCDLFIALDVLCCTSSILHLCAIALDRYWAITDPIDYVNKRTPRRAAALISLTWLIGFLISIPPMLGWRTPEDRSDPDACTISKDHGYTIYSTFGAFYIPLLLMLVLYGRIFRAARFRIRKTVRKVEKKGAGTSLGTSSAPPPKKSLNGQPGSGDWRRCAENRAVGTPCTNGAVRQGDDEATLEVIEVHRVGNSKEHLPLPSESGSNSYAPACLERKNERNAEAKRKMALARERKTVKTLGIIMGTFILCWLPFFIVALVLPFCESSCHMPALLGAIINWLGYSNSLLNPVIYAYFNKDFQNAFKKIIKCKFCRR
In short: (§1)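 Rat (male Sprague–Dawley) cortex plus hippocampus membranes, washed twice in 50 mM Tris-HCl with 4.0 mM CaCl2 and 5.7 mM ascorbate, pH 7.5, pretreated with 10 μM pargyline. Competition against 2 nM [3H]-8-OH-DPAT with 1–300 nM compound, 5 mg/mL tissue, 37 °C for 10 min, then filtration. Nonspecific binding defined with 10 μM 5-HT. […] Range derived from the standard error of the estimate.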

[2] = biological target: T1, 5-hydroxytryptamine receptor 1A; test: In vitro binding affinity of compound towards 5-hydroxytryptamine 1A receptor was determined using [3H]8-OH-DPAT as radioligand; range=160-430; in short: as §1
[3] = biological target: T1, 5-hydroxytryptamine receptor 1A; test: In vitro binding affinity of compound towards 5-hydroxytryptamine 1A receptor was determined using [3H]8-OH-DPAT as radioligand; range=710-980; in short: as §1
[4] = biological target: T1, 5-hydroxytryptamine receptor 1A; test: In vitro binding affinity of compound towards 5-hydroxytryptamine 1A receptor was determined using [3H]8-OH-DPAT as radioligand; range=12-14; in short: as §1
[5] = biological target: T1, 5-hydroxytryptamine receptor 1A; test: In vitro binding affinity of compound towards 5-hydroxytryptamine 1A receptor was determined using [3H]8-OH-DPAT as radioligand; range=78-140; in short: as §1
[6] = biological target: T1, 5-hydroxytryptamine receptor 1A; test: In vitro binding affinity of compound towards 5-hydroxytryptamine 1A receptor was determined using [3H]8-OH-DPAT as radioligand; range=85-130; in short: as §1
[7] = biological target: T1, 5-hydroxytryptamine receptor 1A; test: In vitro binding affinity of compound towards 5-hydroxytryptamine 1A receptor was determined using [3H]8-OH-DPAT as radioligand; in short: as §1
[8] = biological target: T1, 5-hydroxytryptamine receptor 1A; test: In vitro binding affinity of compound towards 5-hydroxytryptamine 1A receptor was determined using [3H]-8-OH-DPAT as radioligand; range=39-87; in short: as §1
[9] = biological target: T1, 5-hydroxytryptamine receptor 1A; test: In vitro binding affinity of compound towards 5-hydroxytryptamine 1A receptor was determined using [3H]-8-OH-DPAT as radioligand; range=21-28; in short: as §1
[10] = biological target: T1, 5-hydroxytryptamine receptor 1A; test: In vitro binding affinity of compound towards 5-hydroxytryptamine 1A receptor was determined using [3H]8-OH-DPAT as radioligand; range=20-23; in short: as §1
[11] = biological target: T1, 5-hydroxytryptamine receptor 1A; test: In vitro binding affinity of compound towards 5-hydroxytryptamine 1A receptor was determined using [3H]8-OH-DPAT as radioligand; range=184-503; in short: as §1
[12] = biological target: T1, 5-hydroxytryptamine receptor 1A; test: In vitro binding affinity of compound towards 5-hydroxytryptamine 1A receptor was determined using [3H]8-OH-DPAT as radioligand; range=19-23
[13] = biological target: T1, 5-hydroxytryptamine receptor 1A; test: In vitro binding affinity of compound towards 5-hydroxytryptamine 1A receptor was determined using [3H]-8-OH-DPAT as radioligand; range=48-77; in short: as §1
[14] = biological target: T1, 5-hydroxytryptamine receptor 1A; test: In vitro binding affinity of compound towards 5-hydroxytryptamine 1A receptor was determined using [3H]8-OH-DPAT as radioligand; range=89-280; in short: as §1
[15] = biological target: T1, 5-hydroxytryptamine receptor 1A; test: In vitro binding affinity of compound towards 5-hydroxytryptamine 1A receptor was determined using [3H]8-OH-DPAT as radioligand; range=2.7-3.6; in short: as §1
[16] = biological target: T1, 5-hydroxytryptamine receptor 1A; test: In vitro binding affinity of compound towards 5-hydroxytryptamine 1A receptor was determined using [3H]8-OH-DPAT as radioligand; range=63-95; in short: as §1
[17] = biological target: T1, 5-hydroxytryptamine receptor 1A; test: In vitro binding affinity of compound towards 5-hydroxytryptamine 1A receptor was determined using [3H]8-OH-DPAT as radioligand; range=174-224; in short: as §1

## CCCN(CCC)[C@@H]1C[C@H]1c1ccccc1OC
[1]
  Ki: 0.017 µM

## CCCN(CCC)[C@H]1C[C@@H]1c1ccccc1OC
[2]
  Ki: 0.23 µM

## CCCN(CCC)[C@H]1C[C@@H]1c1cccs1
[3]
  Ki: 0.82 µM

## CCCN(CCC)[C@@H]1C[C@H]1c1cccs1
[4]
  Ki: 0.011 µM

## CCCN(CCC)C1CC1c1cccs1 (stereo not given)
[4]
  Ki: 0.013 µM

## CCCN(CCC)C1CC1c1cc(F)ccc1O (stereo not given)
[5]
  Ki: 0.099 µM

## CCCN(CCC)C1CC1c1cccc(F)c1 (stereo not given)
[6]
  Ki: 0.1 µM

## CCCN(CCC)C1CC1c1cc2ccccc2s1 (stereo not given)
[7]
  Ki: > 1 µM

## CCCN(CCC)[C@@H]1C[C@H]1c1cc(F)ccc1OC
[8]
  Ki: 0.06 µM

## CCCN(CCC)C1CC1c1ccccc1 (stereo not given)
[9]
  Ki: 0.024 µM

## CCCN(CCC)C1CC1c1ccccc1Br (stereo not given)
[10]
  Ki: 0.022 µM

## CCCN(CCC)[C@H]1C[C@@H]1c1cc(F)ccc1O
[11]
  Ki: 0.348 µM

## CCCN(CCC)C1CC1c1ccsc1 (stereo not given)
[12]
  Ki: 0.021 µM

## CCCN(CCC)C1CC1c1ccccc1F (stereo not given)
[13]
  Ki: 0.059 µM

## CCCN(CCC)C1CC1c1ccccc1C(F)(F)F (stereo not given)
[7]
  Ki: > 1 µM

## CCCN(CCC)C1CC1c1cccc(Cl)c1Cl (stereo not given)
[7]
  Ki: > 0.3 µM

## CCCN(CCC)C1CC1c1cc(F)ccc1OC (stereo not given)
[14]
  Ki: 0.14 µM

## CCCN(CCC)[C@@H]1C[C@H]1c1cc(F)ccc1O
[15]
  Ki: 0.0032 µM

## CCCN(CCC)C1CC1c1ccc(F)cc1 (stereo not given)
[16]
  Ki: 0.076 µM

## CCCN(CCC)[C@H]1C[C@@H]1c1cc(F)ccc1OC
[17]
  Ki: 0.199 µM
